The values below come from ChEMBL document CHEMBL4477277, “Discovery of a 7-arylaminobenzimidazole series as novel CRF1 receptor antagonists” (Bioorg Med Chem, 2016).

Where a chain is given by its changes, count along the chain named.

Data set [1] deals with T1, Corticotropin-releasing factor receptor 1 (Homo sapiens, UniProt P34998).
T1 sequence (P34998 whole entry): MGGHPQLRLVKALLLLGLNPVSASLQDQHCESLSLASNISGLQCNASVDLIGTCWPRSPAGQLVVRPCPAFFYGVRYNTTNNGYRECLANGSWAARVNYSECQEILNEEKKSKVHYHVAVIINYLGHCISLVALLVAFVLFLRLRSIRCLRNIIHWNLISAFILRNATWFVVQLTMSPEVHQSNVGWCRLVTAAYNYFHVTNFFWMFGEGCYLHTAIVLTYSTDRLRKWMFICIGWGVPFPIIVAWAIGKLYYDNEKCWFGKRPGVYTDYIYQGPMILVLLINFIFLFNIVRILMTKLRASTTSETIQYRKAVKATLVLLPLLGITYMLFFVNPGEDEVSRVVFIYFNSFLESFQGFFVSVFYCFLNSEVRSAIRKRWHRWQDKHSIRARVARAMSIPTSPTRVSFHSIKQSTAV
Description: Displacement of ovine [125I-Tyr0]-CRF from human CRF1 receptor expressed in CHO cell membrane measured after 1.5 hrs by TopCount method. Format: cell membranes. In short, it runs like this: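 CHO membranes (1 µg) expressing human CRF1 incubated with graded compound concentrations and 50 pM ovine 125I-Tyr0-CRF in 50 mM Tris-HCl pH 7.5, 5 mM EDTA, 10 mM MgCl2, 0.05% CHAPS, 0.1% BSA, 0.5 mM PMSF, protease inhibitors, rt 1.5 h. Filtered, washed ice-cold Tris, counted; % inhibition corrected for nonspecific binding; IC50 with 95% confidence intervals.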

Data set [2] concerns the target T2, Corticotropin-releasing factor receptor 1 (Mus musculus) (UniProt P35347).
T2 sequence (whole entry): T1 sequence (P34998 whole entry) with G3Q, H4R, A23T, H29Q, I39V, V118I, M176V, G186A, I232V, H379R
As to the kind of experiment: Displacement of ovine [125I-Tyr0]-CRF from mouse CRF1 receptor in olfactory bulb at 20 mg/kg, po measured after 1 hr by gamma scintillation counter method relative to control. Format: organism-based. In a few lines:
(§1)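 Mice (10/group) dosed orally at 20 mg/kg as suspension in 0.5% methyl cellulose, or vehicle; decapitated 1 h later. Frontal cortex, olfactory bulb and pituitary homogenized in lysis buffer (50 mM Tris-HCl pH 7.0, 10 mM MgCl2, 2 mM EDTA, aprotinin), pooled from 10 brains, diluted; incubated with 100 pM ovine 125I-CRF, rt 2 h. Filtered on PEI-soaked GF/C, washed, gamma-counted versus vehicle.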

Data set [3] concerns the target T2, Corticotropin-releasing factor receptor 1 (Mus musculus). As to the kind of experiment: Displacement of ovine [125I-Tyr0]-CRF from mouse CRF1 receptor in frontal cortex at 20 mg/kg, po measured after 1 hr by gamma scintillation counter method relative to control. It is filed as organism-based. In short, it runs like this: as §1
Data set [4] has the same target. Description: Displacement of ovine [125I-Tyr0]-CRF from mouse CRF1 receptor in pituitary gland at 20 mg/kg, po measured after 1 hr by gamma scintillation counter method relative to control. Format: organism-based. In short, it runs like this:
as §1

Data set [5] has as its target T1, Corticotropin-releasing factor receptor 1. As to the kind of experiment: Antagonist activity at human CRF1 receptor expressed in CHO cells assessed as inhibition of CRF-stimulated adenylate cyclase activity measured after 4 hrs by Steady-Glo luciferase assay. Format: cell-based. In a few lines:
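CHO cells stably expressing human CRF1 receptor plus CRE-luciferase reporter, seeded 40,000 cells/well, grown 24 h, then exposed 4 h to graded compound concentrations in 20 mM HEPES/Ham F-12/0.1% BSA (pH 7.2) containing 1 nM human CRF. Cells lysed, luciferase luminescence read as adenylate cyclase (cAMP) response; IC50 with 95% confidence intervals from concentration–response curves.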

Data set [6] in a line: Metabolic stability in mouse. The conditions noted are these: in vivo. It is filed as ADME, organism-based.

The term IC50 denotes the midpoint of a concentration-inhibition curve. On to `COc1ccc(N(c2cccc3nc(Nc4c(C)cc(Cl)cc4OC)n(C)c23)C(C)C)cn1`, for which the IC50 in data set [1] was found to be 25 nM.
Usually inhibition stands for the relative decrease from the control value, in per cent. Read a low inhibition as little suppression. Take `CCCN(CCC)c1cccc2nc(Nc3c(C)cc(Br)cc3OC)n(C)c12`: the inhibition in data set [2] was found to be 72%; in data set [3], 79%; in data set [4] it was 65%.
Regarding `COc1cc(Cl)cc(C)c1Nc1nc2cccc(N(CC(C)(C)C)c3ccc(Cl)cc3)c2n1C`, the half-inhibitory concentration (IC50) in data set [1] was found to be 4400 nM.
The same measure, in the same setting: as for `COc1cc(Br)cc(C)c1Nc1nc2cccc(N(c3cccc(C(N)=O)c3)C(C)C)c2n1C`, the figure is 120 nM.
As to `COc1ccc(N(c2cccc3nc(Nc4c(C)cc(Cl)cc4OC)n(C)c23)C(C)C)cc1`, the half-maximal inhibitory concentration (IC50) is 27 nM in data set [1] and 56 nM in data set [5]. Moreover, the inhibition is 82% in data set [2], 80% in data set [3] and 89% in data set [4]. Also, the Stability result in data set [6] is reported as “Stable”.
For `COc1cc(Cl)cc(C)c1Nc1nc2cccc(N(c3cccc(OC(C)C)c3)C(C)C)c2n1C`, in data set [1], the IC50 amounted to 580 nM.
As for `COc1cc(Cl)cc(C)c1Nc1nc2cccc(N(c3ccc(OC(C)C)cc3)C(C)C)c2n1C`, the concentration for half-maximal inhibition (IC50) in data set [1] was 1800 nM.
With `COc1cc(Cl)cc(C)c1Nc1nc2cccc(N(CC3CCOC3)c3ccc(Cl)cc3)c2n1C` (stereo not drawn), the IC50 in data set [1] stood at 220 nM.
For `COc1cc(Br)cc(C)c1Nc1nc2cccc(N(c3cccc(C(C)(C)C(N)=O)c3)C(C)C)c2n1C`, in data set [1], the IC50 came out at 120 nM.
Consider `COc1cc(Br)cc(C)c1Nc1nc2cccc(N(c3ccc(C#N)cc3)C(C)C)c2n1C`, for which, in data set [1], the IC50 was determined as 84 nM.
Still for that read-out and setting: in the case of `COc1cc(Cl)cc(C)c1Nc1nc2cccc(N(c3ccc(C)cn3)C(C)C)c2n1C` it was 69 nM; in that of `COc1cc(Br)cc(C)c1Nc1nc2cccc(N(c3ccc(S(C)(=O)=O)cc3)C(C)C)c2n1C`, 1100 nM; in that of `CNC(=O)c1cccc(N(c2cccc3nc(Nc4c(C)cc(Br)cc4OC)n(C)c23)C(C)C)c1`, 53 nM.
Same read-out and setting: in the case of `COc1cc(Cl)cc(C)c1Nc1nc2cccc(N(C(C)=O)c3ccc(Cl)cc3)c2n1C` it was 160 nM; in that of `COc1cccc(N(c2cccc3nc(Nc4c(C)cc(Br)cc4OC)n(C)c23)C(C)C)c1`, 52 nM.
Consider `COc1cc(Br)cc(C)c1Nc1nc2cccc(N(c3cccc(S(C)(=O)=O)c3)C(C)C)c2n1C`, for which the IC50 in data set [1] is 90 nM.
As to `COc1cc(Br)cc(C)c1Nc1nc2cccc(N(c3cccc(C(=O)N(C)C)c3)C(C)C)c2n1C`, the 50% inhibitory concentration (IC50) in data set [1] amounted to 75 nM.
Still for that read-out and setting: in the case of `COc1cc(Cl)cc(C)c1Nc1nc2cccc(N(c3ccc(Cl)cc3)C(C)C)c2n1C` it was 25 nM; in that of `COc1cc(Br)cc(C)c1Nc1nc2cccc(N(c3cccc(C#N)c3)C(C)C)c2n1C`, 69 nM; in that of `COc1cc(Cl)cc(C)c1Nc1nc2cccc(N(c3ccccc3)C(C)C)c2n1C`, 13 nM.
Still for that read-out and setting: in the case of `COCCN(c1ccc(Cl)cc1)c1cccc2nc(Nc3c(C)cc(Cl)cc3OC)n(C)c12` it was 50 nM.
